Laboratory results: ChEMBL document CHEMBL1155284, “Synthesis and antibacterial activity of some new thiadiaza/triazaphospholes, thiadiaza/triaza/tetrazaphosphinines and thiadiaza/tetrazaphosphepines containing 1,2,4-triazinone moiety” (Eur J Med Chem, 2009)
In brackets after ≈: the same amount, converted by molar mass.

Columns and labels:
Escherichia coli [1] = assay: Antimicrobial activity against Escherichia coli MTCCB 1652 after 24 hrs by tube dilution technique; format: functional; conditions: MTCCB 1652, 24 h
Method in brief: (§1)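 Tube dilution in nutrient broth at 3.12, 6.25, 12.5, 25 and 50 µg/mL. Each tube received 100 µL of standardized bacterial suspension (10^7 cell/mL). Tubes were incubated at 37 °C for 24 h. MIC was the lowest concentration that maintained or reduced inoculum viability.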

Staphylococcus aureus [2] = assay: Antimicrobial activity against Staphylococcus aureus MTCCB 737 at 100 ug/mL after 16 to 20 hrs by disk diffusion method; format: functional; conditions: read-out: DIZ
Method in brief: (§2)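 Nutrient agar disc diffusion with compounds at 100 µg/mL and DMSO as blank. Plates were incubated 16–20 h at 37 °C, then inhibition zone diameter was measured. Zones of 12 mm or less were scored resistant, 13–17 mm moderate, and 18 mm or more maximum inhibition.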

Pseudomonas aeruginosa [3] = assay: Antimicrobial activity against Pseudomonas aeruginosa ATCC 27853 at 100 ug/mL after 16 to 20 hrs by disk diffusion method; format: functional; conditions: read-out: DIZ; method in brief: as §2
[4] = system: Staphylococcus epidermidis; assay: Antimicrobial activity against Staphylococcus epidermidis MTCCB 1824 at 100 ug/mL after 16 to 20 hrs by disk diffusion method; format: functional; conditions: read-out: DIZ; method in brief: as §2
Staphylococcus aureus [5] = assay: Antimicrobial activity against Staphylococcus aureus MTCCB 737 after 24 hrs by tube dilution technique; format: functional; conditions: MTCCB 737, 24 h; method in brief: as §1
[6] = system: Staphylococcus epidermidis; assay: Antimicrobial activity against Staphylococcus epidermidis MTCCB 1824 after 24 hrs by tube dilution technique; format: functional; conditions: MTCCB 1824, 24 h; method in brief: as §1
Pseudomonas aeruginosa [7] = assay: Antimicrobial activity against Pseudomonas aeruginosa ATCC 27853 after 24 hrs by tube dilution technique; format: functional; conditions: ATCC 27853, 24 h; method in brief: as §1
Escherichia coli [8] = assay: Antimicrobial activity against Escherichia coli MTCCB 1652 at 100 ug/mL after 16 to 20 hrs by disk diffusion method; format: functional; conditions: read-out: DIZ; method in brief: as §2
[9] = (§3) Toxicity against Artemia salina larvae after 24 hrs; format: organism-based; conditions: in vivo
Method in brief: (§4)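 Brine shrimp lethality test. Artemia salina eggs were hatched 48 h at 37 °C in filtered sea salt solution (38 g/L) with constant oxygen to give nauplii. Stock was 10 mg compound in 2 mL DMSO, diluted to 80, 40, 20, 10 and 5 µg/mL in triplicate vials, about 10 nauplii each, with a DMSO control. LC50 is the mean of three values.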

Staphylococcus aureus [10] = assay: Antimicrobial activity against Staphylococcus aureus MTCCB 737 at 30 ug/mL after 16 to 20 hrs by disk diffusion method; format: functional; conditions: read-out: DIZ
Method in brief: (§5)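 Nutrient agar disc diffusion with the reference drug tetracycline at 30 µg/mL and DMSO as blank. Plates were incubated 16–20 h at 37 °C, then inhibition zone diameter was measured. Zones of 12 mm or less were scored resistant, 13–17 mm moderate, and 18 mm or more maximum inhibition.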

Escherichia coli [11] = assay: Antimicrobial activity against Escherichia coli MTCCB 1652 at 30 ug/mL after 16 to 20 hrs by disk diffusion method; format: functional; conditions: read-out: DIZ; method in brief: as §5
[12] = system: Staphylococcus epidermidis; assay: Antimicrobial activity against Staphylococcus epidermidis MTCCB 1824 at 30 ug/mL after 16 to 20 hrs by disk diffusion method; format: functional; conditions: read-out: DIZ; method in brief: as §5
Pseudomonas aeruginosa [13] = assay: Antimicrobial activity against Pseudomonas aeruginosa ATCC 27853
Pseudomonas aeruginosa [14] = assay: Antimicrobial activity against Pseudomonas aeruginosa ATCC 27853 at 30 ug/mL after 16 to 20 hrs by disk diffusion method; format: functional; conditions: read-out: DIZ; method in brief: as §5
Artemia salina = assay: as §3; format: organism-based; conditions: in vivo, 24 h; method in brief: as §4

Row | Molecule | MIC (Escherichia coli [1]) [µg/mL] | zone of inhibition at 100 µg/mL (Staphylococcus aureus [2]) [mm] | zone of inhibition at 100 µg/mL (Pseudomonas aeruginosa [3]) [mm] | zone of inhibition at 100 µg/mL [4] [mm] | MIC (Staphylococcus aureus [5]) [µg/mL] | MIC [6] [µg/mL] | MIC (Pseudomonas aeruginosa [7]) [µg/mL] | zone of inhibition at 100 µg/mL (Escherichia coli [8]) [mm] | LC50 at 24 h [9] [µg/mL] | zone of inhibition at 30 µg/mL (Staphylococcus aureus [10]) [mm] | zone of inhibition at 30 µg/mL (Escherichia coli [11]) [mm] | zone of inhibition at 30 µg/mL [12] [mm] | diameter of the inhibition zone (DIZ) (Pseudomonas aeruginosa [13]) [mm] | zone of inhibition at 30 µg/mL (Pseudomonas aeruginosa [14]) [mm] | LC50 (Artemia salina) [µg/mL]
1 | CC1=Nn2c(nnc(C)c2=O)SP1(c1ccccc1)(c1ccccc1)c1ccccc1 | 12.5 (≈ 28.1 µM) | 20 | 22 | 19 | 25 (≈ 56.2 µM) | 25 (≈ 56.2 µM) | 12.5 (≈ 28.1 µM) | 19 |  |  |  |  |  |  | 
2 | Cc1nnc2n(c1=O)NP(=O)(c1ccccc1)S2 (stereo not drawn) | 12.5 (≈ 44.6 µM) | 20 | 23 | 17 | 25 (≈ 89.2 µM) | 25 (≈ 89.2 µM) | 12.5 (≈ 44.6 µM) | 21 | 7.85 (≈ 28 µM) |  |  |  |  |  | 
3 | Cc1nnc(S)n(N)c1=O | 50 (≈ 316 µM) | 13 | 15 | 14 | 50 (≈ 316 µM) | 50 (≈ 316 µM) | 25 (≈ 158 µM) | 14 |  |  |  |  |  |  | 
4 | Cc1nnc(N)n(N)c1=O | 50 (≈ 354 µM) | 16 | 13 | 15 | 25 (≈ 177 µM) | 25 (≈ 177 µM) | 50 (≈ 354 µM) | 14 |  |  |  |  |  |  | 
5 | Cc1nnc(NN)n(N)c1=O | 25 (≈ 160 µM) | 17 | 15 | 15 | 50 (≈ 320 µM) | 50 (≈ 320 µM) | 50 (≈ 320 µM) | 15 |  |  |  |  |  |  | 
6 | CCOP1(=O)Sc2nnc(C)c(=O)n2NC1c1ccc(Cl)cc1 (stereo not drawn) | 50 (≈ 134 µM) | 27 | 20 | 23 | 6.25 (≈ 16.8 µM) | 6.25 (≈ 16.8 µM) | 25 (≈ 67.1 µM) | 15 | 13.8 (≈ 37.1 µM) |  |  |  |  |  | 
7 | Cc1nnc2n(c1=O)N=C(c1ccccc1)CP(c1ccccc1)(c1ccccc1)(c1ccccc1)S2 | 50 (≈ 96 µM) | 21 | 19 | 19 | 25 (≈ 48 µM) | 12.5 (≈ 24 µM) | 50 (≈ 96 µM) | 16 |  |  |  |  |  |  | 
8 | CN(C)[C@@H]1C(O)=C(C(N)=O)C(=O)[C@@]2(O)C(O)=C3C(=O)c4c(O)cccc4[C@@](C)(O)[C@H]3C[C@@H]12 [TETRACYCLINE] | 6.25 (≈ 14.1 µM) |  |  |  | 6.25 (≈ 14.1 µM) | 6.25 (≈ 14.1 µM) | 6.25 (≈ 14.1 µM) |  |  | 30 | 28 | 25 | 29 | 29 | 
9 | BLEOMYCIN |  |  |  |  |  |  |  |  |  |  |  |  |  |  | 0.41
